Experiment [1] concerns the target Tyrosine-protein kinase Lck (Homo sapiens) (UniProt P06239). Kind of experiment: Inhibition of AMP-PNP binding to ATP binding site of LCK by saturation transfer difference spectra. In outline:
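Lck kinase domain in 25 mM HEPES (pH 7.5), 200 mM NaCl, 10 mM MgCl2, 1 mM DTT, 5% DMSO/95% D2O; 25 °C, 600 MHz. Ligand is in large excess over protein. Protein saturated at 0.78 ppm for 3 s with 60 G4 Gaussian cascade pulses of 50 ms, 1 ms apart. STD % is peak intensity in STD spectrum over 1D 1H reference.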

Experiment [2] deals with T1, Proto-oncogene tyrosine-protein kinase Src (Homo sapiens, UniProt P12931). Kind of experiment: Inhibition of staurosporine binding to ATP binding site of human SRC by saturation transfer difference spectra. In outline: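 Human Src kinase domain (T250-L536, Sf21 insect-cell expressed, His6-tagged, Ni-NTA then gel filtration). NMR buffer 20 mM HEPES (pH 7.5), 200 mM NaCl, 5 mM MgCl2, 2 mM DTT, 2% DMSO/98% D2O; 25 °C, 600 MHz. Saturation at 0.78 ppm for 3 s (60 × 50 ms G4 pulses). STD % is STD over 1D reference intensity.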
T1 sequence (P12931 2-536 limits assumed): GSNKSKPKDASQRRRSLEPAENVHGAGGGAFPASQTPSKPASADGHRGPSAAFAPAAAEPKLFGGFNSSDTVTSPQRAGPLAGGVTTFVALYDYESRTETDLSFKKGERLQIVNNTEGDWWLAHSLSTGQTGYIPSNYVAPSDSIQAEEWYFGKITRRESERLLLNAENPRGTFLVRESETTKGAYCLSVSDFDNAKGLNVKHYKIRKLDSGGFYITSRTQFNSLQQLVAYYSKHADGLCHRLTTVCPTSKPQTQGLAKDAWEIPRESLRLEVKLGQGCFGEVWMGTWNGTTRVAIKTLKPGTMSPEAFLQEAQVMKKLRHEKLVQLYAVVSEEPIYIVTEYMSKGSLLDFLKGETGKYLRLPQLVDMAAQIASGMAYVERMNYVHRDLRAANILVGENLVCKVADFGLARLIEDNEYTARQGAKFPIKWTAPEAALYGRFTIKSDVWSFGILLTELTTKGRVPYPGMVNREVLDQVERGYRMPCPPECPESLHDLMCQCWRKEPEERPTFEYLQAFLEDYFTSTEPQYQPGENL

The target in experiment [3] is Tyrosine-protein kinase Lck (Homo sapiens) (UniProt P06239). Kind of experiment: Binding affinity to LCK assessed as reduction of compound relaxation intensity ratio at 100 uM by NMR method. Put shortly:
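Lck kinase domain in 25 mM HEPES (pH 7.5), 200 mM NaCl, 10 mM MgCl2, 1 mM DTT, 5% DMSO/95% D2O; 25 °C, 600 MHz cryoprobe. T1ρ spectra at 10 and 200 ms spin-lock, 128 scans each. Ratio is the 200 ms over 10 ms resonance intensity, compared between spin-labelled probe and its reduced form.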

Experiment [4] deals with Tyrosine-protein kinase ABL1 (Homo sapiens, UniProt P00519). Nature of the experiment: Inhibition of Abl 1. In outline: (§1)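 Commercial recombinant kinases with kinase-optimised fluorescent peptide substrate at 1.5 μM and ATP at each kinase's measured Km; enzyme below 50 nM final. 11-point titration in DMSO, […] to 5 nM final. Room temperature, 1-2 h, to 20-30% substrate phosphorylation. EDTA stop, then substrate/product electrophoretic separation. IC50 from a Hill-equation fit of percent inhibition.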

For experiment [5], the target named is Aurora kinase B (Homo sapiens, UniProt Q96GD4). Kind of experiment: Inhibition of Aurora B. Put shortly: as §1
Experiment [6] deals with Cyclin-dependent kinase 1/cyclin B (Homo sapiens, UniProt P06493). Nature of the experiment: Inhibition of CDK1/Cyclin B. It is filed as protein-complex assay.
Experiment [7] addresses Cyclin-dependent kinase 2/cyclin A (Homo sapiens, UniProt P24941). Nature of the experiment: Inhibition of CDK2/Cyclin A. The experiment is classed as protein-complex assay.
In experiment [8] the target is Tyrosine-protein kinase Fyn (Homo sapiens, UniProt P06241). Kind of experiment: Inhibition of Fyn. Put shortly: as §1
Sequence of Tyrosine-protein kinase Fyn (P06241 whole entry): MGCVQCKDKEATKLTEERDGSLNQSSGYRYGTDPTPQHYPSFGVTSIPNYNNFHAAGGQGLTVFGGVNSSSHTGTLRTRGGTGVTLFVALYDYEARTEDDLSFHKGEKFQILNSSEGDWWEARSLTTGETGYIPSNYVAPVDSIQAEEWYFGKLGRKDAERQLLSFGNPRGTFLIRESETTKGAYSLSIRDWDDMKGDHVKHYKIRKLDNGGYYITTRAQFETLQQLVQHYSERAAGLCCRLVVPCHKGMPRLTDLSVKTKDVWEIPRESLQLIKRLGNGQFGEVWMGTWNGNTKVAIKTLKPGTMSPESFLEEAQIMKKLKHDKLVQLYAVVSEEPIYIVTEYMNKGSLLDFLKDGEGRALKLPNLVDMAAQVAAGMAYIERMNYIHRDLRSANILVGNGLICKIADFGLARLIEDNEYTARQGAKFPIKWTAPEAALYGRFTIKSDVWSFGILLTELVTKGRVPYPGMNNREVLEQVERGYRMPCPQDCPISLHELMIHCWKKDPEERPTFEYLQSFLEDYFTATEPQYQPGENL
Experiment [9] addresses Tyrosine-protein kinase HCK (Homo sapiens, UniProt P08631). Kind of experiment: Inhibition of Hck. In outline: as §1
Experiment [10] has as its target Tyrosine-protein kinase Lyn (Homo sapiens, UniProt P07948). Nature of the experiment: Inhibition of Lyn A. Put shortly: as §1
Experiment [11] has as its target T1, Proto-oncogene tyrosine-protein kinase Src. Nature of the experiment: Inhibition of src kinase. Put shortly:
as §1

The target of experiment [12] is Vascular endothelial growth factor receptor 2 (Homo sapiens, UniProt P35968). Nature of the experiment: Inhibition of KDR. Put shortly:
as §1

Experiment [13] deals with Mitogen-activated protein kinase 1 (Homo sapiens, UniProt P28482). Kind of experiment: Inhibition of ERK2.
Sequence of Mitogen-activated protein kinase 1 (P28482 whole entry): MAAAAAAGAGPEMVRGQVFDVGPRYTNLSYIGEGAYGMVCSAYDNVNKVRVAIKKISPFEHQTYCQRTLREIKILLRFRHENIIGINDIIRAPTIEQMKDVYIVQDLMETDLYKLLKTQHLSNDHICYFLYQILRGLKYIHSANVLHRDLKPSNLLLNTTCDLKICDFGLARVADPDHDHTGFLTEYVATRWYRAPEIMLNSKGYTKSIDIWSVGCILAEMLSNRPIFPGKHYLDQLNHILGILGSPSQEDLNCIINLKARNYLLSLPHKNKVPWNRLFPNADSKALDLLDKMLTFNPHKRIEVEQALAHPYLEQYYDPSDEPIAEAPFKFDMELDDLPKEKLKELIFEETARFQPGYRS
The target of experiment [14] is Mitogen-activated protein kinase 14 (Homo sapiens, UniProt Q16539). Nature of the experiment: Inhibition of p38alpha.
The target of experiment [15] is MAP kinase-activated protein kinase 2 (Homo sapiens, UniProt P49137). Nature of the experiment: Inhibition of MK2.
A short description of experiment [16]: Inhibition of PKA.
Experiment [17] has as its target Protein kinase C beta type (Homo sapiens, UniProt P05771). Nature of the experiment: Inhibition of PKCbeta1.
For experiment [18], the target named is Protein kinase C alpha type (Homo sapiens, UniProt P17252). Nature of the experiment: Inhibition of PKCalpha. Put shortly:
as §1

Experiment [19] concerns the target Casein kinase I isoform gamma-1 (Homo sapiens, UniProt Q9HCP0). Nature of the experiment: Inhibition of CK1gamma1.
For experiment [20], the target named is T2, Mitogen-activated protein kinase kinase kinase kinase 2 (Homo sapiens, UniProt Q12851).
T2 sequence (Q12851 whole entry): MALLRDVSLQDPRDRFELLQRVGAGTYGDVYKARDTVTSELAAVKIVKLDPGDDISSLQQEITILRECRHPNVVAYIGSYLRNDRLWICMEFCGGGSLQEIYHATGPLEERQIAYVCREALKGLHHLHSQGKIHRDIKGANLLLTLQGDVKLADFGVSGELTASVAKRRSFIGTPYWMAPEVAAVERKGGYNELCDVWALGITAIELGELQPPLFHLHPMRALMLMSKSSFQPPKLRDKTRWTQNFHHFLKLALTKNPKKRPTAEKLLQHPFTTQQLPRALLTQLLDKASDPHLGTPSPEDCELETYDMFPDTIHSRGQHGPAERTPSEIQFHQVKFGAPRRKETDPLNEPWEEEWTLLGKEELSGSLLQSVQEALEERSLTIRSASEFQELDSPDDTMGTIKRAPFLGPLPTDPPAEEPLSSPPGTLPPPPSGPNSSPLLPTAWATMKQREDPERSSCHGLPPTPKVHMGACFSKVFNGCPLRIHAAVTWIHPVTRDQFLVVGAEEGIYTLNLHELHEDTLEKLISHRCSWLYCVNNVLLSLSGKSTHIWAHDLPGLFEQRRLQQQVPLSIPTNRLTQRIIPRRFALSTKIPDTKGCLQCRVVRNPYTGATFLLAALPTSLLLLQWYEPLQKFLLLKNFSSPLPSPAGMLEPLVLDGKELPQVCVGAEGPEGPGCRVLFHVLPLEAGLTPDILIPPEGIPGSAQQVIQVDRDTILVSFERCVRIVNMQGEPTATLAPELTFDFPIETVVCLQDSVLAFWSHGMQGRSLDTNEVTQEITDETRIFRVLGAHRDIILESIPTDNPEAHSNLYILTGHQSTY
Nature of the experiment: Inhibition of GCK. Put shortly:
as §1

For experiment [21], the target named is Platelet-derived growth factor receptor alpha (Homo sapiens, UniProt P16234). Nature of the experiment: Inhibition of PDGFRalpha. Put shortly:
as §1

Experiment [22] addresses Ribosomal protein S6 kinase alpha-1 (Homo sapiens, UniProt Q15418). Nature of the experiment: Inhibition of RSK1.
Experiment [23] deals with T1, Proto-oncogene tyrosine-protein kinase Src. Kind of experiment: Inhibition of AMP-PNP binding to ATP binding site of human SRC by saturation transfer difference spectra.
Experiment [24] has the same target. Kind of experiment: Inhibition of src kinase by functional activity assay of the Src kinase domain.

This passage reports Activity and IC50 results from ChEMBL document CHEMBL1156806, “Novel synthesis and structural characterization of a high-affinity paramagnetic kinase probe for the identification of non-ATP site binders by nuclear magnetic resonance” (J Med Chem, 2010).

The source made the active and inactive calls. The calls are words filed in the database; no cut-off is given here.

Sequence of Tyrosine-protein kinase Lck (Homo sapiens) (P06239 2-509 limits assumed): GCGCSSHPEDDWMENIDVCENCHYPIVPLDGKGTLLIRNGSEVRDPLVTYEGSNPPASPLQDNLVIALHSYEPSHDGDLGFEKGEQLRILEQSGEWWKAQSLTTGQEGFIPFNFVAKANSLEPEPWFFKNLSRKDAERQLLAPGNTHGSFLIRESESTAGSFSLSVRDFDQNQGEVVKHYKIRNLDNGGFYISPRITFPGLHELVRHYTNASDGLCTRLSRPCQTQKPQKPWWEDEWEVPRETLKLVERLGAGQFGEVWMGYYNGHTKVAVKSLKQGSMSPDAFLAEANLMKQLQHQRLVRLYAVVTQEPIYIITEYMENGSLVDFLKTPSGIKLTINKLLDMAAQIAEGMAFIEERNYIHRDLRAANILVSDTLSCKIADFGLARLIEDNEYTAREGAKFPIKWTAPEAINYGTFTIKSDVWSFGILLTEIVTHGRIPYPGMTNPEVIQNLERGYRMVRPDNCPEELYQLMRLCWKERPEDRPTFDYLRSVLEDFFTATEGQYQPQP
Sequence of Tyrosine-protein kinase Lyn (P07948 whole entry): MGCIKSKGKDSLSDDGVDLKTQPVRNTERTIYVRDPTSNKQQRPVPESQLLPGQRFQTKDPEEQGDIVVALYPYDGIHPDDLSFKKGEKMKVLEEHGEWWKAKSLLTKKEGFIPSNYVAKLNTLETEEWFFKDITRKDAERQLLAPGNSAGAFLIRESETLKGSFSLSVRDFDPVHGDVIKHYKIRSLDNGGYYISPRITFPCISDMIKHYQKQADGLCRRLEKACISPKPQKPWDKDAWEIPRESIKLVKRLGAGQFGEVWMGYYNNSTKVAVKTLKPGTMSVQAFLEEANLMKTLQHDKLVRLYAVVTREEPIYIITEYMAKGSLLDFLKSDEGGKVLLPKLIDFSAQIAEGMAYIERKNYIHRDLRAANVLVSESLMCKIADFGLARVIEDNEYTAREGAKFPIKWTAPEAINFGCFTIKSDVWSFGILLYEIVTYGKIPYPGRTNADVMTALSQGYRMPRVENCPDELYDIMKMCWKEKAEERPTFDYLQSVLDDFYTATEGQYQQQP
Sequence of Tyrosine-protein kinase HCK (P08631 whole entry): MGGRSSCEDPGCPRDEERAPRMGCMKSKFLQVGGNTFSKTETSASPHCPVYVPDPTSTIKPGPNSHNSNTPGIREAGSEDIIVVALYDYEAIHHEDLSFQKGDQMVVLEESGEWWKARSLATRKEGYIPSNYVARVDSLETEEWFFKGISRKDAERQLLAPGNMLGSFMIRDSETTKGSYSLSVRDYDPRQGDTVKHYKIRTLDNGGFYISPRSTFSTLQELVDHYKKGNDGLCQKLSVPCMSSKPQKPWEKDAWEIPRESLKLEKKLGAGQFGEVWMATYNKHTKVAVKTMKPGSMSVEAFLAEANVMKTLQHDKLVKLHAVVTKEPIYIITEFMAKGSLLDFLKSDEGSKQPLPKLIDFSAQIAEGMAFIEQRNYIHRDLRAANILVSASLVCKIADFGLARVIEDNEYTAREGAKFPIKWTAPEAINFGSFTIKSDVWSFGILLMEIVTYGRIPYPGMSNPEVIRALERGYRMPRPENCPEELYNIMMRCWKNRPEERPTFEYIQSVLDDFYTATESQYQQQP
Sequence of Vascular endothelial growth factor receptor 2 (P35968 whole entry): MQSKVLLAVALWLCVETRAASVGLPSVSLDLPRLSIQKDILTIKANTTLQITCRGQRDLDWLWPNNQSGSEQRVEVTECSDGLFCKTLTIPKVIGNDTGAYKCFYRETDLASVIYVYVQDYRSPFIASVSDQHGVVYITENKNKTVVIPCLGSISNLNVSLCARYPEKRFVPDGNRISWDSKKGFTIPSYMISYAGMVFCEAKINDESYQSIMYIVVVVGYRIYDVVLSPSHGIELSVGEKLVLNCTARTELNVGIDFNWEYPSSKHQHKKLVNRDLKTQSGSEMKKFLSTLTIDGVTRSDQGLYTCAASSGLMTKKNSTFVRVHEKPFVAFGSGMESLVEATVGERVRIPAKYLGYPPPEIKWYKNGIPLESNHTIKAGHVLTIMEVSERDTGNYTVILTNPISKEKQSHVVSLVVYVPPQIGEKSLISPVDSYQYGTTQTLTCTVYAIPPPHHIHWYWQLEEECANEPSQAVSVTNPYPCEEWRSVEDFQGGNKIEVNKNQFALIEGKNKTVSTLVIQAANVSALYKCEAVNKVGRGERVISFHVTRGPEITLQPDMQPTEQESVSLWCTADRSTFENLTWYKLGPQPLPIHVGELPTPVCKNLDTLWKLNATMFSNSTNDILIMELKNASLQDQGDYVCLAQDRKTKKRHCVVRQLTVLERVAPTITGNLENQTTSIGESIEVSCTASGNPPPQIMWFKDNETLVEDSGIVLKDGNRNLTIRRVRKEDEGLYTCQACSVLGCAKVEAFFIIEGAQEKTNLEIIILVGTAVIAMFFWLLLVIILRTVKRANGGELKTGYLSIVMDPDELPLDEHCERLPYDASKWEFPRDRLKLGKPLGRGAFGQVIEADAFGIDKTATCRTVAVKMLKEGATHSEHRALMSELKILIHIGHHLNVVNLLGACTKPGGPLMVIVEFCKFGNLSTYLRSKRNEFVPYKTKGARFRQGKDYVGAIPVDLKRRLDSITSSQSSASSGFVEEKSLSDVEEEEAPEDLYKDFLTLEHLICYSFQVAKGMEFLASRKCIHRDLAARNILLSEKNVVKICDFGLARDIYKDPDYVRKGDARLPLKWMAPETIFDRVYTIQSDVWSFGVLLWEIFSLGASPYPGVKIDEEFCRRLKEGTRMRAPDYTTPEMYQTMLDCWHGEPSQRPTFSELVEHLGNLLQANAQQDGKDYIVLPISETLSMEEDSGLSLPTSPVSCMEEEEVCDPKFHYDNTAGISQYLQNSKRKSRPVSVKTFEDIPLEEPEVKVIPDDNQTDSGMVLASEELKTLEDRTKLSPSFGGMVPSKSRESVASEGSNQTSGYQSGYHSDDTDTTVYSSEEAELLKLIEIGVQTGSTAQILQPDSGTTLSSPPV
Sequence of Protein kinase C beta type (P05771 whole entry): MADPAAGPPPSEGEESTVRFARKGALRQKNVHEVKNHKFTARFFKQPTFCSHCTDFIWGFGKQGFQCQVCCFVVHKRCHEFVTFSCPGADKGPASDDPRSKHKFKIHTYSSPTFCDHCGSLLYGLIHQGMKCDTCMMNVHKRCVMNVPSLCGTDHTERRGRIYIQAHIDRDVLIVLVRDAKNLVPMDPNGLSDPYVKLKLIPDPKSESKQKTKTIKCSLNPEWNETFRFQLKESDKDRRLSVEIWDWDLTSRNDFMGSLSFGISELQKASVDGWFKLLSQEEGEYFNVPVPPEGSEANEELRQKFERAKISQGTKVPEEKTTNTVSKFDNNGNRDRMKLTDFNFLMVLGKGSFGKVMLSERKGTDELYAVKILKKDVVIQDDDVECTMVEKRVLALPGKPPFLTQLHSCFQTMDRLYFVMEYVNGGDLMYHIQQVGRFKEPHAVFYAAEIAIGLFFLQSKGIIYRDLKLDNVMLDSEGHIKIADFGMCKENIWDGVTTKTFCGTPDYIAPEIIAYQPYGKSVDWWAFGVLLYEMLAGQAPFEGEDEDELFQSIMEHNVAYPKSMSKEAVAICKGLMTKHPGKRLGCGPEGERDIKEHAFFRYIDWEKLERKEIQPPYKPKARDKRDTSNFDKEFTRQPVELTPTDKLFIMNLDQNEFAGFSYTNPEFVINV

`O=C(O)c1ccccc1Nc1ccccc1`: the result in experiment [1] and in [3] was Active. In addition, the outcome in experiment [2] was inactive.

In the case of `CC1(C)CC(NC(=O)c2cccc(-c3cc4nccc(Nc5cccc(O)c5)n4n3)c2)CC(C)(C)N1[O]`, the IC50 in experiment [4] is 5 nM; in [5] it was 2900 nM; in [6], over 50000 nM; in [7] it was over 50000 nM; in experiment [8], 5 nM; in experiment [9] it was 16 nM. Also, the IC50 in experiment [10] is 7 nM; in [11] it was 5 nM; in experiment [12], 3.3 nM; in experiment [13], over 50000 nM; in experiment [14] it was over 50000 nM; in experiment [15], over 50000 nM. Moreover, the IC50 is over 50000 nM in experiment [16]; over 60000 nM in experiment [17]; 1300 nM in experiment [18]; over 50000 nM in [19]; 24 nM in [20]; 38 nM in [21]. The compound also displayed an IC50 in experiment [22] of over 50000 nM. For the same compound, the result in [1] and in experiment [23] was Active.

Take `O=C(Cc1ccc(-c2ccc(OCCN3CCOCC3)cc2)cn1)NCc1ccccc1` [TIRBANIBULIN]: the IC50 in [11] was over 20000 nM; in [24], 40000 nM. Also, the outcome in experiment [1] and in [3] was Active. For the same compound, the outcome in [23] and in [2] was inactive.
